The subject of data set [1] is Mus musculus. The data set can be described thus: Reduction of PTEN mRNA level in BALB/c mouse liver at 37 mg/kg, ip after 72 hrs. The format is functional, organism-based. Also on record: dose 37 mg/kg.
In data set [2] the test system is Mus musculus. Kind of data set: Reduction of PTEN mRNA level in BALB/c mouse liver at 60 mg/kg, ip after 72 hrs. The format is functional, organism-based. Also on record: dose 60 mg/kg.
Data set [3] has as its system Mus musculus. The data set can be described thus: Hepatotoxicity in BALB/c mouse assessed as increase in liver ALT level at 60 mg/kg, ip after 72 hrs. The format is toxicity, organism-based. The note with it: in vivo. The arrangement: dose 60 mg/kg, route intraperitoneal.
In data set [4] the test system is Mus musculus. The data set can be described thus: Reduction of PTEN mRNA level in BALB/c mouse liver at 100 mg/kg, ip after 72 hrs. The format is functional. The gist of the method: (§1)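 Balb/c mice, 6 weeks old, n = 4 per dose group, single ip doses of 32, 66 or 100 mg/kg; killed 72 h after administration; serum ALT and liver PTEN mRNA quantified after sacrifice; errors as sd.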

Data set [5] deals with Mus musculus. Kind of data set: Metabolic stability in BALB/c mouse liver assessed as antisense oligonucleotide level at 18 mg/kg. The format is ADME, organism-based. Also on record: dose 18 mg/kg. The note with it: in vivo.
The test system of data set [6] is Mus musculus. The data set can be described thus: Hepatotoxicity in BALB/c mouse assessed as increase in liver ALT level at 100 mg/kg, ip after 72 hrs. The format is toxicity, organism-based. The note with it: in vivo. The arrangement: dose 100 mg/kg, route intraperitoneal. The gist of the method:
as §1

The species entered for data set [7] is Mus musculus. Kind of data set: Binding affinity to mouse PTEN mRNA assessed as melting temperature. In a few lines: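 Tm of ASO–RNA duplex, i.e. melting temperature of the ASO hybridised to its complementary RNA.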
Data set [8] relates to Mus musculus. The data set can be described thus: Reduction of PTEN level in ip dosed BALB/c mouse liver at 37 mg/kg by Western blot analysis. The format is functional, organism-based. The arrangement: dose 37 mg/kg. In general terms: A western blot detects proteins with antibodies after separation by electrophoresis.
In data set [9] the test system is Mus musculus. Kind of data set: Hepatotoxicity in BALB/c mouse assessed as increase in liver ALT level at 66 mg/kg, ip after 72 hrs. The format is toxicity, organism-based. The arrangement: dose 66 mg/kg, route intraperitoneal. The note with it: in vivo. The gist of the method: as §1
The test system of data set [10] is Mus musculus. Kind of data set: Hepatotoxicity in ip dosed BALB/c mouse assessed as increase in liver ALT level at 5 to 10 times of ED50 after 72 hrs. The note with it: in vivo. The format is toxicity, organism-based.
Data set [11] concerns Mus musculus. Kind of data set: Reduction of PTEN mRNA level in BALB/c mouse liver at 32 mg/kg, ip after 72 hrs. Also on record: dose 32 mg/kg. The format is functional, organism-based. In a few lines: as §1
The subject of data set [12] is Mus musculus. The data set can be described thus: Reduction of PTEN mRNA level in ip dosed BALB/c mouse liver after 72 hrs. The format is functional.
Data set [13] has as its system Mus musculus. Kind of data set: Hepatotoxicity in BALB/c mouse assessed as increase in liver ALT level at 32 mg/kg, ip after 72 hrs. The format is toxicity, organism-based. Also on record: dose 32 mg/kg, route intraperitoneal. The note with it: in vivo. The gist of the method: as §1
Data set [14] has as its system Mus musculus. Kind of data set: Reduction of PTEN mRNA level in ip dosed BALB/c mouse liver administered twice a week for 3 weeks measured after 72 hrs of last dose. The format is functional. In a few lines:
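Male Balb/c mice, 6 weeks old, dosed ip twice weekly for 3 weeks at 0.5, 1.5, 4.7 and 15 mg/kg (two ASOs) or 0.7, 2.3, 7.2 and 23 mg/kg (MOE control); sacrificed 72 h after last dose; ALT, liver PTEN mRNA, liver and spleen weights and body weight gain assessed; ED50 derived; errors as sd.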

In data set [15] the test system is Mus musculus. The data set can be described thus: Reduction of PTEN mRNA level in BALB/c mouse liver at 66 mg/kg, ip after 72 hrs. The format is functional, organism-based. The arrangement: dose 66 mg/kg. In a few lines: as §1
A further data set deals with bEND. Kind of data set: Reduction in mouse PTEN mRNA level expressed in mouse bEND cells. The format is functional, cell-based. In a few lines: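 bEND mouse brain endothelial cells transfected with ASO using lipofectin; PTEN mRNA reduction measured over a dose range; IC50 taken from dose-response curves.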

Calls of active or inactive are those of the source. The calls are words filed in the database; no cut-off is given here.

`Cc1cn([C@@H]2O[C@@]3(COP(O)(=S)O[C@H]4[C@H]5OC[C@]4(COP(O)(=S)O[C@H]4C[C@H](n6cc(C)c(=O)[nH]c6=O)O[C@@H]4COP(O)(=S)O[C@H]4[C@@H](O)[C@H](n6cnc7c6N=CNC7N)O[C@@H]4COP(O)(=S)O[C@H]4[C@@H](O)[C@H](n6cnc7c(=O)[nH]c(N)nc76)O[C@@H]4COP(O)(=S)O[C@H]4[C@@H](O)[C@H](n6ccc(N)nc6=O)O[C@@H]4COP(O)(=S)O[C@H]4[C@@H](O)[C@H](n6cnc7c(N)ncnc76)O[C@@H]4COP(O)(=S)O[C@H]4[C@@H](O)[C@H](n6ccc(N)nc6=O)O[C@@H]4COP(O)(=S)O[C@H]4[C@@H](O)[C@H](n6cc(C)c(=O)[nH]c6=O)O[C@@H]4COP(O)(=S)O[C@H]4[C@@H](O)[C@H](n6cnc7c(=O)[nH]c(N)nc76)O[C@@H]4COP(O)(=S)O[C@H]4[C@@H](O)[C@H](n6cnc7c(=O)[nH]c(N)nc76)O[C@@H]4COP(O)(=S)O[C@H]4[C@@H](O)[C@H](n6ccc(N)nc6=O)O[C@@H]4COP(O)(=S)O[C@H]4[C@H]6OC[C@]4(COP(O)(=S)O[C@H]4[C@H]7OC[C@]4(CO)O[C@H]7n4cc(C)c(=O)[nH]c4=O)O[C@H]6n4cc(C)c(N)nc4=O)O[C@H]5n4cc(C)c(=O)[nH]c4=O)CO[C@@H]2[C@@H]3O)c(=O)nc1N` (stereo partly specified): the outcome in the data set with Mus musculus [1], with Mus musculus [2], in the data set with Mus musculus [4], in the data set on Mus musculus [8], in the data set on Mus musculus [11] and in the data set with Mus musculus [15] was Active. Moreover, the Activity entry was “Non-toxic” with Mus musculus [3]; “Toxic” with Mus musculus [6]; “Toxic” in the data set on Mus musculus [9]; “Toxic” with Mus musculus [10]; “Non-toxic” in the data set on Mus musculus [13]. In addition, in the data set with Mus musculus [5], the Stability amounted to 25 µg/g. For the same compound, in the data set filed under Mus musculus [7], the Tm came out at 60.6 °C. The ED50 in the data set with Mus musculus [12] turned out to be 6 mg/kg; in the data set with Mus musculus [14] it was 2.1 mg/kg. This compound registered an IC50 in the data set on bEND of 4.9 nM.

The term ED50 denotes the dose at which the effect has come halfway, by size or by number of responders. By IC50 is commonly meant the concentration that gives 50% inhibition. Higher therefore signals lower potency.

The values above are taken from ChEMBL document CHEMBL1140861, “Short antisense oligonucleotides with novel 2'-4' conformationaly restricted nucleoside analogues show improved potency without increased toxicity in animals” (J Med Chem, 2009).
